Measurements from ChEMBL document CHEMBL1153311, “Inhibitory activity of prostaglandin E2 production by the synthetic 2'-hydroxychalcone analogues: Synthesis and SAR study” (Bioorg Med Chem Lett, 2009).
pIC50: −log10 of the molar value.

Assays:
[1] = system: RAW264.7; assay: Cytotoxicity against mouse RAW264.7 cells assessed as cell viability at 10 uM by MTT assay; assay type: functional; settings: read-out: Activity
How it was run: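 RAW 264.7 mouse macrophage-like cells tested with or without LPS; viability read by MTT assay and reported as percent cell […]; values are the mean of three experiments.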

[2] = biological target: T1, Prostaglandin G/H synthase 2 (Mus musculus, UniProt Q05769); assay: Inhibition of COX2-mediated PGE2 production in LPS-stimulated mouse RAW264.7 cells by enzyme immunoassay
T1 sequence (Q05769 whole entry): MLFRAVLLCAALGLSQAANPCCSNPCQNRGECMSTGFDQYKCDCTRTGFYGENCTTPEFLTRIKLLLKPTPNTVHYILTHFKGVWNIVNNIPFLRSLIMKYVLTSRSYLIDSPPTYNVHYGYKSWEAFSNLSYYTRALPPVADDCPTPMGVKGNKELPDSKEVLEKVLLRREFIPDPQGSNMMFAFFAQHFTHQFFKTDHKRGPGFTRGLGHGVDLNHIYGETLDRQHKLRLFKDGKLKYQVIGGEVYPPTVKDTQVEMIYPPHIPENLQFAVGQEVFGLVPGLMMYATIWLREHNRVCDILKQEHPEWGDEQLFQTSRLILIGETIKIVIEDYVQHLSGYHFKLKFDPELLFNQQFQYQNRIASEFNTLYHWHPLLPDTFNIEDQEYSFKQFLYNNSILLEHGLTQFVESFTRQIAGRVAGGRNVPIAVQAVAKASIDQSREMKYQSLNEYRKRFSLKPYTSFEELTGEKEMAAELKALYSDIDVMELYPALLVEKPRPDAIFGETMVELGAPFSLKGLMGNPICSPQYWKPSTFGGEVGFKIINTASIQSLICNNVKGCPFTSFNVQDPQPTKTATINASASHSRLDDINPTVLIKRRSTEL

[3] = biological target: T2, Prostaglandin G/H synthase 2 (Homo sapiens, UniProt P35354); assay: Inhibition of COX2
T2 sequence (P35354 whole entry): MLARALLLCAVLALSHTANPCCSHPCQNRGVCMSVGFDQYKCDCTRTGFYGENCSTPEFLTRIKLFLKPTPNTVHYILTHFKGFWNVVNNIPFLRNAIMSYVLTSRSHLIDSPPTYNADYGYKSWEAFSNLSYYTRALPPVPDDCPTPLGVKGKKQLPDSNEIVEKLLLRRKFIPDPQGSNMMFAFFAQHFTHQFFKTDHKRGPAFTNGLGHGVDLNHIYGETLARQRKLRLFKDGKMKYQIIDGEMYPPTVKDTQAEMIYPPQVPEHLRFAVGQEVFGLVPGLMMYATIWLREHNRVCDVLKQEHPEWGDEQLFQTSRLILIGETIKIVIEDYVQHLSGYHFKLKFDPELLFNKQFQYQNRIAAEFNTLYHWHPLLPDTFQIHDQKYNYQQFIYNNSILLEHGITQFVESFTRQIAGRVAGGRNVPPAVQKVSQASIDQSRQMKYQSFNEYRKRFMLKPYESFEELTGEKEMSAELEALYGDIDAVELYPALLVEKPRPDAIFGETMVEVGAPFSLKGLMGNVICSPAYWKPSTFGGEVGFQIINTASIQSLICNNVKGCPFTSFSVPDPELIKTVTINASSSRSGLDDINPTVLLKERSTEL
How it was run: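 RAW 264.7 mouse macrophage cells were plated at 2 × 10⁵ cells/well and treated with LPS for 24 h to induce COX-2, then washed. Compounds in DMSO were added in fresh medium containing arachidonic acid for 2 h. PGE₂ released into the medium was measured by EIA, and inhibition was expressed as the mean of three experiments.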

pIC50 [2]	pIC50 [3]	Compound	viability at 10 µM [1] [%]
–	–	COc1ccc(/C=C/C(=O)c2ccccc2O)c(OC)c1	107
5.42	–	COc1cccc(/C=C/C(=O)c2ccccc2O)c1OC	93
5.21	–	COc1cc(/C=C/C(=O)c2ccccc2O)cc(OC)c1OC	65
–	–	O=C(/C=C/c1ccc(OC(F)(F)F)cc1)c1ccccc1O	87
–	–	O=C(/C=C/c1ccc(Cl)cc1)c1ccccc1O	141
5.39	–	O=C(/C=C/c1ccc(OCc2ccccc2)cc1)c1ccccc1O	99
–	–	O=C(/C=C/c1ccccc1)c1ccccc1O [2'-HYDROXYCHALCONE]	119
5.97	–	COc1c(O)cc(O)c2c(=O)cc(-c3ccccc3)oc12 [WOGONIN]	111
–	–	COc1ccc(/C=C/C(=O)c2ccccc2O)cc1OCc1ccccc1	102
–	–	O=C(/C=C/c1ccc(Br)cc1)c1ccccc1O	162
–	5.57	CC(=O)c1cc(C(C)=O)c2c(=O)cc(-c3ccccc3)oc2c1	–
5.34	–	O=C(/C=C/c1ccc(OCc2ccccc2)c(OCc2ccccc2)c1)c1ccccc1O	103
–	–	COc1ccc(/C=C/C(=O)c2ccccc2O)cc1	115
–	–	Cc1ccc(/C=C/C(=O)c2ccccc2O)cc1	152
–	–	O=C(/C=C/c1ccc(Cl)c(Cl)c1)c1ccccc1O	155
–	–	O=C(/C=C/c1cccc(Br)c1)c1ccccc1O	90
–	–	COc1ccc(/C=C/C(=O)c2ccccc2O)cc1Br	159
–	–	CSc1ccc(/C=C/C(=O)c2ccccc2O)cc1	85
–	–	O=C(/C=C/c1ccc(-c2ccccc2)cc1)c1ccccc1O	135
–	–	CS(=O)(=O)Nc1ccc([N+](=O)[O-])cc1OC1CCCCC1 [NS-398]	104
–	–	O=C(/C=C/c1ccc2c(c1)OCO2)c1ccccc1O	118
